UCH37 DUB inh: inhibitors of human UCH37 deubiquitinase, primary screen, biochemical, Ub-AMC cleavage, fluorescence. Ubiquitin carboxyl-terminal hydrolase isozyme L5 (Homo sapiens), Q9Y5K5. purified proteasome/UCH37. inhibition, % (concentration not given with the values). 0.33% of 330,000 active. AID 588478, 2011;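 active = mean inhibition over replicate wells above about 20%, limit read from the data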;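 note: 0% = compound-free wells with enzyme and 100% = wells lacking proteasome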
Target sequence (Q9Y5K5 whole entry, looked up): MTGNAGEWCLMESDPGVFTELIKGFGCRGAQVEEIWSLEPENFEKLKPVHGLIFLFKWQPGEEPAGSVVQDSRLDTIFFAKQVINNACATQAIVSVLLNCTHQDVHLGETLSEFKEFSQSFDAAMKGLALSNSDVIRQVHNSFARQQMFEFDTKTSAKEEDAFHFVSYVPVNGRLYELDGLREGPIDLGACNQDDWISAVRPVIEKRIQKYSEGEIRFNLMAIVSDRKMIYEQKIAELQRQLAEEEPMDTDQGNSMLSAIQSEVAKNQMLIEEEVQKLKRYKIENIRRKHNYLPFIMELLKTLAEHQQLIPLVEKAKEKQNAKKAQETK
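Material: Human UCH37 enzyme supplied as purified proteasome complex | Schedule: 30 min compound-proteasome preincubation then 25 min substrate reaction, room temperature | Detection: AMC fluorescence from Ub-AMC cleavage, excitation 355 nm, emission 460 nm | Benchmarks: Wells without proteasome as full block, compound-free enzyme plus substrate as uninhibited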
CHOP inh: inhibitors of CHOP promoter induction, primary screen, cell-based, unfolded protein response, luciferase reporter. inhibition, % at 10 µM. CHO-K1 CHOP-promoter luciferase, tunicamycin-induced, 15-18 h. 3.8% of 220,000 active;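 active = compounds that reduced the stress-induced luciferase reporter signal by more than about 70% of percent inhibition, limit read from the data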;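 note: 0% = tunicamycin plus vehicle and 100% = wells without tunicamycin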
UPR XBP1 act: activators of adaptive XBP1 UPR arm, primary screen, cell-based, CHO-XBP1 luciferase reporter, luminescence, uHTS; IRE1-XBP1 UPR activation; percent of tunicamycin response, DMSO as zero; activation, % at 20 µM; 0.33% of 330,000 active;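 active = versus positive control, 20 µM dose yields 30% or more activation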;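 note: 100% = tunicamycin at 10 µg/mL and 0% = DMSO only wells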
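Material: IRE1-XBP1 luciferase reporter CHO line / Quantity: one thousand reporter cells per well / Buffer or medium: F12 with 10% serum / Compound: 20 µM single concentration, DMSO 1% / Times: 6 h treatment, 37 °C / Detection: Steady-Glo luciferase glow luminescence, 10 min after reagent addition / Benchmarks: tunicamycin high, DMSO low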
CTSL1 counter: Fasciola hepatica cathepsin L1 inhibitors, primary screen, counter-screen for PFM18AAP inhibitor project, biochemical, QFRET, fluorogenic peptide substrate; recombinant F. hepatica cathepsin L1, Z-Leu-Arg-MCA fluorescence; AID 1906, 2009; inhibition, % at 5.96 µM; 0.49% of 300,000 active;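 active = inhibition above the mean of all tested compounds plus 3 SD, set per screening campaign, cut at about 17% in these data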;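 note: 0% = plate median of test compound wells and 100% = 1 µM Z-Phe-Ala-diazomethylketone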
UPR CHOP act: activators of apoptotic CHOP UPR arm, primary screen, cell-based, CHO-CHOP luciferase reporter, luminescence, uHTS; UPR activation; percent of tunicamycin response over DMSO baseline; activation, % at 10 µM; 0.34% of 330,000 active;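 active = at 10 µM dose, activation of 40% or more, normalized to positive control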;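 note: 100% = tunicamycin at 10 µg/mL and 0% = DMSO alone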
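Test system: CHO CHOP reporter cells. Input: 500 CHO-CHOP cells per well. Medium: F12 with 10% FBS. Technique: luciferase luminescence. Measure: percent activation relative to tunicamycin control. Dosing: 10 µM compound, 0.5% DMSO. Timing: 16-18 h cell attachment, then 6 h compound exposure, 37 °C.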
CHOP UPR conf: activators of apoptotic CHOP UPR arm, confirmation, cell-based, CHO-CHOP luciferase reporter, single concentration. shares compounds with UPR CHOP act. activation, % at 10 µM. CHO-CHOP cells, CHOP-luciferase reporter luminescence; percent of tunicamycin response, DMSO as zero. 64% of 1,000 active; in the data active = activation above about 33%;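 note: 0% = DMSO wells and 100% = tunicamycin 10 µg/mL wells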
Active calls of the source: *. Only a selection was taken, and hits are over-represented in it overall.

O=C1C(Cl)=C(N2CCOCC2)C(=O)N1c1ccccc1Cl was read as UCH37 DUB inh 5, CHOP inh 43, UPR XBP1 act -4, CTSL1 counter 17 and UPR CHOP act -1.
`Cc1ccc(C(=O)NC(C#N)=C(Cl)Cl)cc1` gave UCH37 DUB inh 3, CHOP inh 80*, UPR XBP1 act -5, UPR CHOP act 136* and CHOP UPR conf 45*.
`c1ccc(Nc2nc3ccccc3o2)cc1` gave UCH37 DUB inh 2, CHOP inh -13, UPR XBP1 act 4, CTSL1 counter -4 and UPR CHOP act 4.
For CC(C)C(=O)N1CCN(c2ccc(NC(=O)c3ccc([N+](=O)[O-])o3)cc2)CC1 the results were UCH37 DUB inh 4, CHOP inh -20, UPR XBP1 act -2, CTSL1 counter 4, UPR CHOP act 108* and CHOP UPR conf 71*.
COc1ccc(OC)c2sc(N(CCN(C)C)C(=O)/C=C/c3cccs3)nc12 was read as UPR XBP1 act 7, CTSL1 counter 5, UPR CHOP act 67* and CHOP UPR conf 11.
Screening CC(OC(=O)c1c[nH]c2ccccc12)C(=O)N1CCCC1 (stereo unspecified) returned UPR XBP1 act -1, UPR CHOP act 90* and CHOP UPR conf -1.
For CC(=O)Nc1cccc(C(=O)/C=C/c2ccc(C)cc2)c1 the results were UCH37 DUB inh 5, CHOP inh -39, UPR XBP1 act 17, CTSL1 counter -2 and UPR CHOP act 5.
For COc1ccc(C(=O)CCS(=O)(=O)c2ccc(F)cc2)cc1OC the results were UPR XBP1 act -9, CTSL1 counter -21, UPR CHOP act 44* and CHOP UPR conf 11.
For CN1CCN(c2ccc(NC(=O)c3ccc([N+](=O)[O-])o3)cc2Cl)CC1 the results were UCH37 DUB inh 5, UPR XBP1 act 0, CTSL1 counter 9, UPR CHOP act 99* and CHOP UPR conf 59*.
`CCOC(=O)c1cccc(NC(=O)Nc2ccc(OCC)cc2)c1` gave UCH37 DUB inh 0, CHOP inh 0, UPR XBP1 act 5, CTSL1 counter 4 and UPR CHOP act 2.
O=C(CON=Cc1ccc2c(c1)OCO2)Nc1cccc(Br)c1 was read as UCH37 DUB inh 3.
CC(C)c1nnc(NC(=O)c2nc(S(=O)(=O)Cc3ccccc3)ncc2Cl)s1 was read as UPR XBP1 act -9, CTSL1 counter -4, UPR CHOP act 62* and CHOP UPR conf 8.
Screening COc1ccc(C(=O)Sc2ccc(Cl)cc2)cc1OC returned UCH37 DUB inh 5, CHOP inh 50, UPR XBP1 act 14, CTSL1 counter -2, UPR CHOP act 87* and CHOP UPR conf 58*.
For CCCn1c(CN2CCN(C(=O)OCC)CC2)nc2cc(NC(=O)C(C)C)ccc21 the results were UCH37 DUB inh 2, UPR XBP1 act -4, CTSL1 counter 7, UPR CHOP act 50* and CHOP UPR conf 0.
`CCOC(=O)c1sc(N)nc1-c1ccccc1` gave UCH37 DUB inh 4, CHOP inh 12, UPR XBP1 act -4, CTSL1 counter 0 and UPR CHOP act 0.
`Cc1cc(C)nc(SCC(=O)Nc2nccs2)n1` gave UCH37 DUB inh 0, UPR XBP1 act 1, CTSL1 counter -1 and UPR CHOP act 2.
O=C(NN=Cc1ccccc1)c1ccc(-c2ccccc2)cc1 was read as UCH37 DUB inh 3.
Screening ON=C(c1ccc(Cl)cc1)c1ncc(C(F)(F)F)cc1Cl returned UCH37 DUB inh 4.
For C=CCn1c(SCC(=O)N2CCOCC2)nc2scc(-c3ccco3)c2c1=O the results were UCH37 DUB inh 4, CHOP inh 23, UPR XBP1 act -1, CTSL1 counter 5 and UPR CHOP act -2.

High-throughput results (PubChem)
